Measured values taken from ChEMBL document CHEMBL1124273, “Synthesis and antiviral activity of certain 4-substituted and 2,4-disubstituted 7-[(2-hydroxyethoxy)methyl]pyrrolo[2,3-d]pyrimidines” (J Med Chem, 1988).
pIC50: −log10 of the molar value.

Legend:
[1] = system: HFF; assay: The compound was tested for cytotoxicity against human foreskin fibroblast cell; assay type: functional, cell-based
Method in brief: (§1)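 Visual cytotoxicity was scored on uninfected cells in the plaque-reduction plates: BSC-1 (HSV-1 assay) or HFF (HCMV assay), both grown in MEM(E) with 10% FBS. Cells were examined at 35- and 60-fold magnification and scored 0 to 4+ on the day of staining for plaque counting. The highest concentration tested was 100 μM.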

[2] = system: Cytomegalovirus; assay: Inhibitory activity against human cytomegalovirus determined by plaque reduction assay; assay type: functional, organism-based; conditions: Human betaherpesvirus 5
[3] = The compound was tested for cytotoxicity against BSC1 cell; assay type: functional, cell-based; conditions: Cercopithecidae, BSC-1; method in brief: as §1
[4] = Average percent inhibition of DNA, RNA, and protein synthesis determined in KB cells; assay type: functional, cell-based; conditions: Homo sapiens
Method in brief: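 KB cells (human oral epidermoid carcinoma) grown in MEM(H) with 5% FBS. Cytotoxicity was measured as inhibition of radioactive precursor incorporation into DNA, RNA and protein. An I50 for each was obtained by linear regression against log concentration, and the three I50 values were averaged. The highest concentration tested was 100 μM.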

[5] = system: Human alphaherpesvirus 1; assay: Antiviral activity against Herpes simplex virus type 1 determined by plaque reduction assay; assay type: functional, organism-based
[6] = The compound was tested for cytotoxicity against BSC-1 cells; assay type: functional, cell-based; conditions: Cercopithecidae; method in brief: as §1

Compound	pIC50 [1]	pIC50 [2]	pIC50 [3]	pIC50 [4]	pIC50 [5]	pIC50 [6]
Nc1nc2c(ncn2COC(CO)CO)c(=O)[nH]1 [GANCICLOVIR]	< 4.00	5.06	< 4.00	3.00		
Nc1nc(N)c2ccn(COCCO)c2n1	< 4.00	< 4.00	< 4.00		< 4.00	
CSc1nc(N)c2ccn(COCCO)c2n1	< 4.00	< 4.00	< 4.00		< 4.00	
CC(=O)OCCOCn1ccc2c(Cl)nc(Cl)nc21	4.00	4.40	< 4.00		< 4.00	
CSc1nc(Cl)c2ccn(COCCO)c2n1	4.52	< 4.00	< 4.00		< 4.00	
Nc1nc(Cl)nc2c1ccn2COCCO	< 4.00	< 4.00	< 4.00		< 4.00	
OCCOCn1ccc2c(Cl)nc(Cl)nc21	4.00	4.43	< 4.00		< 4.00	
Nc1nc(O)nc2c1ccn2COCCO	< 4.00	< 4.00	< 4.00		< 4.00	
Nc1ncnc2c1ccn2COCCO	< 4.00	< 4.00	< 4.00	< 4.00	< 4.00	
COc1nc(N)c2ccn(COCCO)c2n1	< 4.00	< 4.00	< 4.00		< 4.00	
Nc1nc2c(ncn2COCCO)c(=O)[nH]1 [ACYCLOVIR]	< 4.00	4.20	< 4.00	< 4.00		
CSc1nc(Cl)c2ccn(COCCOC(C)=O)c2n1	4.00	< 4.00		4.48	< 4.00	< 4.00
CS(=O)(=O)c1nc(N)c2ccn(COCCO)c2n1	< 4.00	< 4.00	< 4.00		< 4.00	
CC(=O)Nc1nc(Cl)c2ccn(COCCO)c2n1	< 4.00	< 4.00	< 4.00	3.95	< 4.00	
